Assay results collected from several papers.
Lines come from different studies, so protocols differ.
Target: Serine/threonine-protein kinase Chk2 (CHEK2, Homo sapiens, UniProt O96017)

Compound | read-out | method | tested at | remaining binding
F[C@@H]1CCN(c2nccc(-c3cnn4ncccc34)n2)C1 | binding | – | 1 µM | 100%
CC(=O)c1c(NS(C)(=O)=O)c2cc(-c3ccc(Cl)cc3)c(-c3ccc(Cl)cc3Cl)nc2n(C)c1=O | cell-free assay | competition with immobilised ligand | 1 µM | 100%
FC(F)(F)Oc1cccc(-c2cnc3ccc(-c4ccncc4)nn23)c1 | cell-free assay | competition with immobilised ligand | 5 µM | 74%
C[C@H]1CCN(c2nccc(-c3cnn4ncccc34)n2)C1 | binding | – | 1 µM | 94%
O=C(Nc1c[nH]nc1C(=O)NC1CCNCC1)c1cc(F)cc(F)c1 | binding | competition with immobilised ligand | 1 µM | 100%
COc1cnc(Nc2cccc(S(N)(=O)=O)c2)nc1N1CCN(c2ccccc2)CC1 | binding | competition with immobilised ligand | 1 µM | 96%
C=CC(=O)N1CCC(C(=O)NCC(=O)N2CCN(c3nc(-c4cnc(N)nc4C(F)F)nc(N4CCOCC4)n3)CC2)CC1 | binding | competition with immobilised ligand | 1 µM | 88%
CN(C)c1nccc(-c2cnn3ncccc23)n1 | binding | – | 1 µM | 100%
CCC(=N\O)/C(C)=C/c1ccc(F)cc1 | cell-free assay | competition with immobilised ligand | 1 µM | 85%
O=C(NCCCN1CCOCC1)c1ccc(Nc2ncc(Cl)c(-c3ccc(Cl)s3)n2)cc1 | binding | competition with immobilised ligand | 1 µM | 82%
CN(c1nccc(-c2cnn3ncccc23)n1)C1CC1 | binding | – | 1 µM | 100%
O=C(c1ccc(Nc2ncc(Cl)c(-c3cc4ccccc4s3)n2)cc1)N1CCC(N2CCCC2)CC1 | binding | competition with immobilised ligand | 1 µM | 82%
c1cnn2ncc(-c3ccnc(N4CCC45COC5)n3)c2c1 | binding | – | 1 µM | 77%
CNC(=O)[C@@H]1CC[C@@H](n2c(-c3ccc4cnccc4c3)nc3ccc(C(=O)NCc4cccc(C(N)=O)c4)cc32)C1 | binding | competition with immobilised ligand | 1 µM | 100%
O=C(NCc1ncc(C(F)(F)F)cc1Cl)c1ccc2c(c1)C1(CCS(=O)(=O)CC1)[C@H](C1CC1)N2S(=O)(=O)c1ccc(F)cc1 | cell-free assay | competition with immobilised ligand | 1 µM | 100%
O=C(c1ccc(Nc2ncc(Cl)c(-c3ccc(Cl)s3)n2)cc1)N1CCC(N2CCCC2)CC1 | binding | competition with immobilised ligand | 1 µM | 87%
Cn1nc(C(=O)NCc2ccc(C(=O)O)cc2)cc1-c1ccc2[nH]ccc2c1 | cell-free assay | competition with immobilised ligand | 0.1 µM | 100%
CN(C)c1nccc(-c2cnc3ncccn23)n1 | binding | – | 1 µM | 79%
CC(C)(O)c1cncc(-c2nc3ccc(F)cc3n2C2CC2)c1 | cell-free assay | competition with immobilised ligand | 1 µM | 100%
c1cncc(-c2cccc(Nc3nccc(NC4CCCCC4)n3)c2)c1 | binding | competition with immobilised ligand | 10 µM | 97%
COc1cccc(CNC(=O)c2nc3scc(COCc4ccc(C(=O)O)cc4)c3c(=O)[nH]2)c1 | cell-free assay | competition with immobilised ligand | 1 µM | 92%
N[C@H]1CCN(c2nccc(-c3cnn4ncccc34)n2)C1 | binding | – | 1 µM | 98%
CCN1CCN(Cc2ccc(C(=O)Nc3ccc(C)c(Oc4ccc5c(c4)CC(=O)N5)c3)cc2C(F)(F)F)CC1 | binding | competition with immobilised ligand | 1 µM | 100%
C[C@@]1(Cc2ccc(C#N)cc2)C(=O)N(c2cc(Cl)cc(Cl)c2)c2ncc(C(=O)NC3(c4nc(C5CCC5)no4)CC3)n21 | cell-free assay | competition with immobilised ligand | 1 µM | 100%
